Results: PubChem BioAssay AID624366 (Broad Institute, 2012)
Where “and” joins values, the source holds several entries; their conditions need not be identical. Equal entries are not always repeated. Calls of active or inactive are those of the source.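 How the source made its calls: active means signal drop with fitted AC50 no more than twice the top valid dose in every repeat run; inconclusive means mixed run calls, flat 30 to 70% drop, or poor fit; inactive means the rest.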

The compounds below were run on SK-MEL-5 viability, CellTiter-Glo ATP luminescence, 24 h (assay: SK-MEL-5 parental cell viability, dose response, orthogonal assay for MITF inhibitor project, CellTiter-Glo luminescence, dry powder, set 4 (AID 624366)).
In short: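 Test system – SK-MEL-5 melanoma cells, parental line of primary-screen reporter line · Buffer or medium – phenol red-free growth medium · Dosing – multiple compound doses delivered by pin transfer · Times – 24 h treatment at 37 °C, 5 min RT read · Detection – CellTiter-Glo luminescence measuring cellular ATP · Evaluation – viability via ATP level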

Row | Compound | AC50
1 | O=C(NC1=C(N2CCSCC2)C(=O)c2ccccc2C1=O)c1ccc(Br)cc1 | > 70 µM (inactive)
2 | CN1CCN(C2=C(NC(=O)c3ccc(Br)cc3)C(=O)c3ccccc3C2=O)CC1 | 8 µM
3 | O=C1C(Nc2ccccc2)=C(N2CCCCC2)C(=O)c2ccccc21 | 25.3 µM
4 | CCN1CCN(C2=C(NC(=O)c3ccc(Br)cc3)C(=O)c3ccccc3C2=O)CC1 | 11 µM
5 | COC1=C(NS(=O)(=O)c2ccccc2)C(=O)c2ccccc2C1=O | 15.8 µM
6 | CNC1=CC(=O)c2ccccc2C1=O | > 70 µM (inactive)
7 | C=CCNC1=C(Cl)C(=O)c2ccccc2C1=O | 15.4 µM
8 | O=C1C=C(NS(=O)(=O)c2cccs2)C(=O)c2ccccc21 | 9.28 µM
9 | CN1CCN(C2=C(Nc3ccccc3)C(=O)c3ccccc3C2=O)CC1 | 34.2 µM
10 | NC1=C(NC(=O)c2ccccc2)C(=O)c2ccccc2C1=O | 12.3 µM
11 | O=C1C(NS(=O)(=O)c2ccc(Br)s2)=C(N2CCOCC2)C(=O)c2ccccc21 | 27.6 µM
12 | NC1=C(NS(=O)(=O)c2ccccc2)C(=O)c2ccccc2C1=O | 14 µM
13 | O=C1C(Nc2ccccc2)=C(NS(=O)(=O)c2ccccc2[N+](=O)[O-])C(=O)c2ccccc21 | > 70 µM (inactive)
14 | CN1CCN(C2=C(NS(=O)(=O)c3ccc(Br)s3)C(=O)c3ccccc3C2=O)CC1 | 23.6 µM
15 | CC(=O)N(C)C1=C(N2CCCCC2)C(=O)c2ccccc2C1=O | 6.71 µM
16 | O=C(NC1=C(N2CCOCC2)C(=O)c2ccccc2C1=O)c1ccc(Br)cc1 | > 70 µM (inactive)
17 | O=C1C=C(Nc2ccccc2)C(=O)c2ccccc21 | 3.44 µM and 3.95 µM
18 | COC1=C(Nc2ccccc2)C(=O)c2ccccc2C1=O | 3.02 µM
19 | CCN(CC)CCCNC1=C(Nc2ccccc2)C(=O)c2ccccc2C1=O | 24.4 µM
20 | NC1=C(c2ccc(OC(F)(F)F)cc2)C(=O)c2ccccc2C1=O | > 70 µM (inactive)

Row | Compound | AC50
21 | O=C1C=C(NS(=O)(=O)c2ccccc2)C(=O)c2ccccc21 | 5.83 µM
22 | O=C1C(NS(=O)(=O)c2ccc(Br)s2)=C(N2CCCCC2)C(=O)c2ccccc21 | 23.9 µM
23 | Cc1nc2ccccc2n1/N=C/c1ccc([N+](=O)[O-])s1 | > 70 µM (inactive)
24 | CC(=O)N(C)C1=C(N2CCN(C)CC2)C(=O)c2ccccc2C1=O | 5.48 µM
25 | COC1=C(NS(=O)(=O)c2cccs2)C(=O)c2ccccc2C1=O | 23.7 µM
26 | CCN(CC)CCNC1=C(Nc2ccccc2)C(=O)c2ccccc2C1=O | > 70 µM (inactive)
27 | O=C1C(NS(=O)(=O)c2ccccc2)=C(c2ccccc2)C(=O)c2ccccc21 | > 70 µM (inactive)
28 | NC1=C(NS(=O)(=O)c2cccs2)C(=O)c2ccccc2C1=O | 11.3 µM
29 | NC1=C(NS(=O)(=O)c2ccc(Br)cc2)C(=O)c2ccccc2C1=O | 28.1 µM
30 | COC1=C(NS(=O)(=O)c2ccc(Br)cc2)C(=O)c2ccccc2C1=O | 11.3 µM
31 | C[C@@H](NC1=C(Nc2ccccc2)C(=O)c2ccccc2C1=O)c1ccccc1 | > 70 µM (inactive)
32 | NC1=CC(=O)c2ccccc2C1=O | 11 µM
33 | O=C1C(Nc2ccccc2)=C(c2ccccc2)C(=O)c2ccccc21 | 27.3 µM
34 | CC1CCN(CC(CS(=O)(=O)c2ccc([N+](=O)[O-])cc2)N2CCC(C)CC2)CC1 (stereo not given) | > 70 µM (inactive)
35 | O=C1C(Nc2ccccc2)=C(N2CCSCC2)C(=O)c2ccccc21 | > 70 µM (inactive)
36 | O=C(NC1=C(N2CCCCC2)C(=O)c2ccccc2C1=O)c1ccc(Br)cc1 | > 70 µM (inactive)
37 | C=C1C(=O)OC2C1CC/C(C)=C\CCC1(C)OC21 (stereo not given) | > 70 µM (inactive)
38 | CCN1CCN(C2=C(NS(=O)(=O)c3ccc(Br)s3)C(=O)c3ccccc3C2=O)CC1 | > 70 µM (inactive)
39 | O=C1C=C(NS(=O)(=O)c2ccc(Br)cc2)C(=O)c2ccccc21 | 10 µM
40 | C=CCNC1=C(N(C)C(C)=O)C(=O)c2ccccc2C1=O | 0.843 µM
